ChEMBL document CHEMBL1151938, “Identification of a beta3-peptide HIV fusion inhibitor with improved potency in live cells” (Bioorg Med Chem Lett, 2009)

What was measured:
[1] = Cytotoxicity against human MT2 cells by MTT colorimetric method; type: cell-based
How it was run: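 Uninfected MT-2 cells cultured with a range of β-peptide concentrations, without virus. Viability read by MTT colorimetric assay. CC50 is the concentration giving 50% inhibition of MT-2 cell growth. Triplicate samples at each concentration.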

[2] = system: Human immunodeficiency virus 1; assay: Antiviral activity against HIV1 3B infected human MT2 cells assessed as cytoprotection after 5 days by MTT colorimetric method; type: functional, organism-based; details: Human immunodeficiency virus 1, 3B, MT2, 120 h
How it was run: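 MT-2 human T-cells plated with a range of β-peptide concentrations and cultured with wild-type HIV-1 IIIB for 5 days. Live cells measured by MTT reduction to formazan, read at 595 nm. EC50 is the peptide concentration giving 50% survival of infected cells. Triplicate samples at each concentration.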

[3] = Binding affinity to HIV1 gp41-GCN4-pIQI fusion protein IQN17; set-up: species or system Human immunodeficiency virus 1
How it was run: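 β-peptides labeled at the N-terminus with fluorescein-hexanoic acid NHS ester and tested in a direct fluorescence polarization assay against IQN17. IQN17 is a trimeric fusion of 17 gp41 N-terminal residues with a 29-residue isoleucine zipper. KD is taken at 50% binding of IQN17. Binding curves run in triplicate.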

[4] = Selectivity ratio of CC50 for human MT2 cells to EC50 for HIV1 3B infected human MT2 cells; type: ADME, cell-based; details: for selectivity ratio: MT2 cells and HIV1 3B infected MT2 cells, read-out: Ratio CC50/EC50
How it was run: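 Ratio of CC50 to EC50. CC50 comes from MTT viability of uninfected MT-2 cells given peptide alone. EC50 comes from MTT survival of MT-2 cells infected with HIV-1 IIIB after 5 days. Both curves used triplicate samples.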

Row | Compound | Kd [3] | CC50 [1] | EC50 [2] | Ratio CC50/EC50 ([4]; mt2) | selectivity ratio [4]
1 | CC[C@@](C)(CC(=O)N[C@H](CC(=O)O)CC(=O)NC(C)(C)CC(=O)NC(CC(=O)N[C@@H](CCN)CC(=O)NC(C)(C)CC(=O)N[C@H](CC(=O)NC(CC(=O)O)CC(=O)O)Cc1c[nH]c2ccccc12)Cc1cccc(F)c1)NC(=O)CC(C)(C)NC(=O)C[C@@H](N)CCN (stereo partly specified) | 15.7 µM | 50 µM | 18 µM | – | –
2 | CC[C@@](C)(CC(=O)N[C@H](CC(=O)O)CC(=O)NC(C)(C)CC(=O)NC(CC(=O)N[C@@H](CCN)CC(=O)NC(C)(C)CC(=O)N[C@H](CC(=O)NC(CC(=O)O)CC(=O)O)Cc1c[nH]c2ccccc12)Cc1ccc(I)cc1)NC(=O)CC(C)(C)NC(=O)C[C@@H](N)CCN (stereo partly specified) | 14.1 µM | 23 µM | 8.9 µM | – | –
3 | enfuvirtide | – | – | 0.0375 µM | – | –
4 | CC[C@@](C)(CC(=O)N[C@H](CC(=O)O)CC(=O)NC(C)(C)CC(=O)NC(CC(=O)N[C@@H](CCN)CC(=O)NC(C)(C)CC(=O)N[C@H](CC(=O)NC(CC(=O)O)CC(=O)O)Cc1c[nH]c2ccccc12)Cc1ccccc1Cl)NC(=O)CC(C)(C)NC(=O)C[C@@H](N)CCN (stereo partly specified) | 13.3 µM | 31 µM | 8.8 µM | – | 3.5
5 | CC[C@@](C)(CC(=O)N[C@H](CC(=O)O)CC(=O)NC(C)(C)CC(=O)NC(CC(=O)N[C@@H](CCN)CC(=O)NC(C)(C)CC(=O)N[C@H](CC(=O)NC(CC(=O)O)CC(=O)O)Cc1c[nH]c2ccccc12)Cc1cccc(C(F)(F)F)c1)NC(=O)CC(C)(C)NC(=O)C[C@@H](N)CCN (stereo partly specified) | 10.2 µM | 150 µM | 19 µM | – | 7.9

More lines, main results first:

Row | Kd [3] | Compound | CC50 [1] | EC50 [2] | Ratio CC50/EC50 ([4]; mt2) | selectivity ratio [4]
6 | 104 µM | CC[C@@](C)(CC(=O)N[C@H](CC(=O)O)CC(=O)NC(C)(C)CC(=O)NC(CC(=O)N[C@@H](CCN)CC(=O)NC(C)(C)CC(=O)N[C@H](CC(=O)NC(CC(=O)O)CC(=O)O)Cc1c[nH]c2ccccc12)Cc1cccnc1)NC(=O)CC(C)(C)NC(=O)C[C@@H](N)CCN (stereo partly specified) | > 250 µM | > 250 µM | Not Active | –
7 | 12.2 µM | CC[C@@](C)(CC(=O)N[C@H](CC(=O)O)CC(=O)NC(C)(C)CC(=O)NC(CC(=O)N[C@@H](CCN)CC(=O)NC(C)(C)CC(=O)N[C@H](CC(=O)NC(CC(=O)O)CC(=O)O)Cc1c[nH]c2ccccc12)Cc1ccc2ccccc2c1)NC(=O)CC(C)(C)NC(=O)C[C@@H](N)CCN (stereo partly specified) | 23 µM | 8.2 µM | – | –
8 | 16.5 µM | CC[C@@](C)(CC(=O)N[C@H](CC(=O)O)CC(=O)NC(C)(C)CC(=O)N[C@@H](CC(=O)N[C@@H](CCN)CC(=O)NC(C)(C)CC(=O)N[C@H](CC(=O)NC(CC(=O)O)CC(=O)O)Cc1c[nH]c2ccccc12)Cc1c[nH]c2ccccc12)NC(=O)CC(C)(C)NC(=O)C[C@@H](N)CCN | 100 µM | 56 µM | – | 1.8
